From ChEMBL document CHEMBL1138768, “A locally active antiinflammatory macrolide (MLD987) for inhalation therapy of asthma” (J Med Chem, 2004) come the findings set out here.

Experiment [1] can be described thus: Inhibitory activity against IL-5 production (Anti-CD3 monoclonal antibody stimulated and cultured CD4 positive cells purified from human peripheral blood mononuclear cell). Format: functional, cell-based.
Experiment [2] is described as follows: Inhibitory activity against IFN-gamma production (Anti-CD3 monoclonal antibody stimulated and cultured CD4 positive cells purified from human peripheral blood mononuclear cell). Format: functional, cell-based.
For experiment [3], the species on record is Rattus norvegicus. Description: Intratracheal dose that inhibits by 50% the allergen OA-induced eosinophil influx in to the airway lumen of actively sensitized rats after -1h, +24h treatment schedule. Format: functional. The conditions noted are these: Trachea, inhaled or nasal. The method, boiled down: (§1)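 Actively sensitized Brown-Norway rats challenged with ovalbumin (OA). Compound given intratracheally, orally or i.v. either 1 h or 6 h before challenge, with a second dose 24 h after challenge. Eosinophils counted in bronchoalveolar lavage fluid; ED50 is the dose inhibiting OA-induced eosinophil influx by 50%; n = 5–20 rats.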

A short description of experiment [4]: Inhibitory activity against calcineurin phosphatase. On the set-up: species or system Homo sapiens.
Experiment [5] in a line: Inhibitory activity against IL-2 receptor in human T-cell jurkat cell line stimulated by phytohemagglutininin and phorbol myristate acetate. Format: cell-based. The method, boiled down: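 Jurkat human T-cell line carrying an IL-2 reporter gene, stimulated with phytohemagglutinin plus phorbol myristate acetate. Values are mean IC50 ± SEM (n = 3–6) or the mean of two experiments.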

The nature of experiment [6]: Inhibitory activity against PPD-induced proliferation of human peripheral blood mononuclear cell (HPBMNC). It is filed as functional. The method, boiled down:
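Human peripheral blood mononuclear cells isolated from blood, stimulated with PPD (M. tuberculosis purified protein derivative). Proliferation read after 5 days in medium with 20% fetal calf serum. Mean IC50 ± SEM (n = 3–6) or the mean of two experiments.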

Experiment [7] concerns Rattus norvegicus. Description: Oral dose that inhibits by 50% the allergen OA-induced eosinophil influx in to the airway lumen of actively sensitized rats after -1h, +24h treatment schedule. Format: functional. The method, boiled down: as §1
The test system of experiment [8] is Rattus norvegicus. Description: Oral dose that inhibits by 50% the allergen OA-induced eosinophil influx in to the airway lumen of actively sensitized rats after -6h, +24h treatment schedule. Format: functional. The method, boiled down: as §1
In experiment [9] the test system is Rattus norvegicus. Kind of experiment: Intravenous dose that inhibits by 50% the allergen OA-induced eosinophil influx in to the airway lumen of actively sensitized rats after -1h, +24h treatment schedule. It is filed as functional. The method, boiled down:
as §1

For experiment [10], the system named is Rattus norvegicus. Description: Intravenous dose that inhibits by 50% the allergen OA-induced eosinophil influx in to the airway lumen of actively sensitized rats after -6h, +24h treatment schedule. It is filed as functional. The method, boiled down: as §1
The species entered for experiment [11] is Rattus norvegicus. Kind of experiment: Intratracheal dose that inhibits by 50% the allergen OA-induced eosinophil influx in to the airway lumen of actively sensitized rats after -6h, +24h treatment schedule. Format: functional. As to conditions: Trachea, inhaled or nasal. The method, boiled down:
as §1

Experiment [12] concerns PBMC. Kind of experiment: Inhibitory activity against murine mixed lymphocyte reaction. As to conditions: Mus musculus.

A word on the IC50: it is the concentration at which inhibition is half-maximal. A higher IC50 goes with weaker potency in that assay. A word on the ED50: it is the dose at which the effect has come halfway, by size or by number of responders. Turning to `CCCC1O[C@@H]2C[C@H]3[C@@H]4CCC5=CC(=O)C=C[C@]5(C)[C@H]4[C@@H](O)C[C@]3(C)[C@]2(C(=O)CO)O1` (stereo not given in full) [BUDESONIDE], the IC50 in [1] amounted to 0.12 nM; in experiment [2], 0.32 nM. For the same molecule, in experiment [3], the ED50 worked out at 0.5 mg/kg.
The Ki is the equilibrium dissociation constant of an inhibitor or competing ligand from its target. For `C=CC[C@@H]1/C=C(\C)C[C@H](C)C[C@H](OC)[C@H]2O[C@@](O)(C(=O)C(=O)N3CCCC[C@H]3C(=O)O[C@H](/C(C)=C/[C@@H]3CC[C@@H](O)[C@H](OC)C3)[C@H](C)[C@@H](O)CC1=O)[C@H](C)C[C@@H]2OC` [TACROLIMUS ANHYDROUS], the Ki in experiment [4] was found to be 35 nM. The IC50 worked out at 0.19 nM in [5]; 0.18 nM in experiment [6]; 0.06 nM in [1]; 0.06 nM in [2]; 0.29 nM in experiment [12]. For the same molecule, the ED50 was 10 mg/kg in experiment [7]; 3 mg/kg in experiment [8]; 0.3 mg/kg in experiment [9]; 0.3 mg/kg in [10]; 0.3 mg/kg in [3]; 0.3 mg/kg in experiment [11].
